Assay results pooled from the literature.
Protocols differ between the studies behind these lines. pIC50: −log10 of the molar value.
Cell line: SK-MEL-5
Read-out: cell growth or viability

For `O=C1NC(=NCc2cccs2)S/C1=C\c1ccc2ncccc2c1`, the pIC50 was < 5.00.
With `COc1cccc(Oc2ccccc2NC(=O)CNC(=O)c2cccc3ccccc23)c1` the GI50 was 0.219 µM (SRB; 48 h).
`COc1ccc(C(=O)/C=C/c2cccnc2)cc1S(N)(=O)=O` has a GI50 of 14.8 µM (SRB; 48 h).
The GI50 of `COc1ccc(-c2ccc(-c3ccc(C(=N)N)nc3)s2)cc1` is reported as 1.79 µM (SRB).
For `O=C1NCCc2[nH]c(-c3ccncc3)cc21`, the pIC50 was < 5.00.
For `COc1cc(-c2ccc(-c3ccc(C(=N)N)nc3)s2)cc(OC)c1OC`, the GI50 was 1.67 µM (SRB).
The GI50 of `COc1ccccc1/C=C/C(=O)c1ccc(OC)c(S(N)(=O)=O)c1` is reported as 3.9 µM (SRB; 48 h).
`Cc1ncsc1-c1ccc(CNC(=O)[C@@H]2C[C@H](O)CN2C(=O)[C@@H](NC(=O)C2(F)CC2)C(C)(C)C)c(OCCc2ccc(CN3CCN(c4cc(-c5ccccc5O)nnc4N)CC3)cc2)c1` has a pIC50 of 6.27 (ATP luminescence; 7 days).
